PubChem BioAssay
The source made the active and inactive calls.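 How the source made its calls, unless noted: active means NADPH fluorescence slope more negative than the mean of all samples by about 3 SD, 99.7% confidence; inactive means the rest.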

Legend:
[1] = inhibitors of TNFa-induced NFkB p65 translocation, primary screen, imaging, HUVEC, MLSMR starter and 10KST1 sets (AID 438;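 active means inhibition above 20% together with a positive visual image hit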;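 further: compound added about 3h40 before a 20 min TNFalpha stimulation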;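 on inhibition: signal is the nuclear over cytoplasmic p65 intensity ratio per well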); settings: HUVEC TNFa-induced p65 nuclear translocation; cell count: measured here: nuclei count (cytotoxicity indicator), at 2.08 µM; inhibition: at 2 µM, stronger effect = higher value, 0% TNFa-plus-vehicle, 100% no-TNFa wells
[2] = endothelial E-selectin expression blockers – imaging, HUVEC, immunofluorescence, MLSMR starter and 10KST1 sets, primary screen (AID 487;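 active means visually confirmed hit in the image check and inhibition above 20%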;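 on inhibition: signal is fraction of cell area covered by stained E-selectin grains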;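 on nuclei count: 100% = median nuclei count of all wells on the same plate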); settings: HUVEC TNFalpha-induced E-selectin immunofluorescence imaging, at 2 µM; inhibition: stronger effect = higher value; nuclei count: measured here: cell number, toxicity
[3] = Primary imaging screen for DUSP6 inhibitors that restore phospho-Erk in transfected HeLa cells, chemical complementation (AID 609;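 active means compounds giving at least 50% inhibition in the cell-based MKP-3 phosphatase rescue imaging test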;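 on inhibition: phospho-Erk level distribution per well compared with pooled transfected vehicle control wells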); settings: HeLa MKP-3 transfected, phospho-Erk imaging KS statistic, at 10 µM, cells stimulated with TPA for 15 min
[4] = biological target: Dual specificity protein phosphatase 6 (Homo sapiens) (UniProt Q16828); assay: as above; settings: HeLa MKP-3 transfected, phospho-Erk imaging KS statistic; at 10 µM; stronger effect = higher value; cells stimulated with TPA for 15 min
[5] = biological target: Voltage-gated potassium channel subunit beta-2 (Rattus norvegicus) (UniProt P62483); assay: inhibitors of rat Kvbeta2 reductase activity – biochemical, NADPH fluorescence, primary screen (AID 622;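 active means fluorescence slope higher than the sample average by over 3 SD, cut at about -0.22 in these data, passing the limit was not always enough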;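 further: slope of raw intensity against log time taken from 70 to 1610 s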); settings: recombinant KvBeta, 4-cyanobenzaldehyde reduction, at 10 µM, stronger effect = higher value
[6] = biological target: Voltage-gated potassium channel subunit beta-2 (Rattus norvegicus) (UniProt P62483); assay: enhancers of rat Kvbeta2 NADPH turnover – biochemical, NADPH fluorescence, primary screen (AID 623); settings: Recombinant KvBeta, NADPH fluorescence decrease slope, 10 min; at 10 µM; stronger effect = lower value;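 further: fluorescence intensity change per second fitted from 20 to 320 s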
[7] = biological target: Alpha-2C adrenergic receptor (Homo sapiens) (UniProt P18825); assay: compounds altering alpha2C-coupled GIRK flux – cell-based, HEK293 alpha2C/GIRK1/2, thallium flux, primary screen (AID 624;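 active means fluorescence slope after compound addition differing from the mean of all screened samples at 99.7% confidence, in either direction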;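 further: slope of fluorescence ratio to pre-addition baseline per second over 15 to 24 s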); settings: thallium flux BTC fluorescence, at 10 µM, actives lie on both sides
[8] = inhibitors of larval lipid processing in zebrafish, primary screen, whole organism, PED6 fluorescence, gall bladder and intestine (AID 686;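 active means a full or partial loss of lipid-probe fluorescence in the fish gall bladder, intestine or both, judged by eye; inactive means no fluorescence loss, or compound toxic to the fish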;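 further: larvae 5 to 7 days old with five fish per well; signal comes from phospholipase A2 cleavage of quenched PED6 carried via bile; overnight exposure to compound and PED6 before scoring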); settings: Zebrafish larvae PED6 lipid processing, fluorescence scoring; screened at 20 µM (by protocol)
In short: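 Doses: 20 µM single dose. Test system: live zebrafish larvae aged 5-7 days, whole organism. Quantity: five larvae per well. Measured by: By-eye fluorescence microscopy. Reagent: ingested quenched lipid PED6 at 100 nM. Read-out: visual per-well fluorescence inhibition score. Times: overnight exposure of larvae to compound plus PED6.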

[9] = loss of swimming-algae plug formation – whole organism, Chlamydomonas reinhardtii, WT vs cilia-less mutant, absorbance, 96-well, primary screen (AID 463189;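 active means inhibition at or above 50% relative to wild type and mutant plate controls; inactive means inhibition below 50%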;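 further: 0% = wild type cc124 cells in DMSO and 100% = ciliumless bld1 mutant cells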); settings: Chlamydomonas reinhardtii gravitaxis, OD600 absorbance, 2 days; at 10 µM; stronger effect = higher value
[10] = measured here: cell density z-score
[11] = measured here: nuclear c-Myc green intensity z-score
[12] = measured here: nuclear pErk red intensity z-score, stronger effect = higher value

Alpha-2C adrenergic receptor (Homo sapiens), sequence (P18825 whole entry, looked up): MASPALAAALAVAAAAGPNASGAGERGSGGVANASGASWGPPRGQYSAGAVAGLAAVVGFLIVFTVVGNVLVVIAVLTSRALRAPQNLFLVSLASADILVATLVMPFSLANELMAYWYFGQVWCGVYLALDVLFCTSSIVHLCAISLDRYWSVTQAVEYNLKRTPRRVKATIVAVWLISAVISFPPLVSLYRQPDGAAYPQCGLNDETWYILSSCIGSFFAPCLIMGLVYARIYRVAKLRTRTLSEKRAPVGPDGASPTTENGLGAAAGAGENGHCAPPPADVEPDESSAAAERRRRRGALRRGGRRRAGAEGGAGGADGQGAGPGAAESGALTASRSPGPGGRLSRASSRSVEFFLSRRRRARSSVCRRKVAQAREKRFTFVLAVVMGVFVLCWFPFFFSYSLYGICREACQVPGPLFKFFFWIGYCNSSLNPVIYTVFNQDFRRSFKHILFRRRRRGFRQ
Dual specificity protein phosphatase 6 (Homo sapiens), sequence (Q16828 whole entry, looked up): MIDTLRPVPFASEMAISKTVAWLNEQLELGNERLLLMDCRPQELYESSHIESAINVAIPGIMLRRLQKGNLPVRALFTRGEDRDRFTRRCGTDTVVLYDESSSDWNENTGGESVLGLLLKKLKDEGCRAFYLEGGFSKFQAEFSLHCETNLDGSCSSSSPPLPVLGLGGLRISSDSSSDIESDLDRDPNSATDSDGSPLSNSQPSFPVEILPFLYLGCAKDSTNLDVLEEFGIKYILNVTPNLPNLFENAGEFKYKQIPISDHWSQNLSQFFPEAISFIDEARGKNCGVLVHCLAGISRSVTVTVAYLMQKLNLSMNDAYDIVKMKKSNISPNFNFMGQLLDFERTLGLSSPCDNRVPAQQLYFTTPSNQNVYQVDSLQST
Voltage-gated potassium channel subunit beta-2 (Rattus norvegicus), sequence (P62483 whole entry, looked up): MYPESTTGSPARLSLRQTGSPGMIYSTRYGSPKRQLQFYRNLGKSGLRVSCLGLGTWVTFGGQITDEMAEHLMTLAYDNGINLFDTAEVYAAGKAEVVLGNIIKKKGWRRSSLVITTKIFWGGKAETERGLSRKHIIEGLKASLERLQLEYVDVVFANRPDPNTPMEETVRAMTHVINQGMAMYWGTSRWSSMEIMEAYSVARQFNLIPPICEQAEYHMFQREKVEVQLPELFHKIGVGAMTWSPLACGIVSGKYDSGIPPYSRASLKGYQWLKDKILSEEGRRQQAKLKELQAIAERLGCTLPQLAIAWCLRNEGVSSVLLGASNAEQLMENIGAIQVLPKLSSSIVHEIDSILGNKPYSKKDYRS

Row | Structure (SMILES) | cell count [1] | inhibition [1] | inhibition [2] | nuclei count [2] | z-score [3, 10] | z-score [3, 11] | z-score [3, 12] | inhibition [4] | fluorescence slope [5] | NADPH fluorescence slope [6] | slope [7] | outcome [8] | inhibition [9]
1 | Cn1cc(C(=O)NCN2CCCCC2)c2ccccc21 | 637 | -1.9% (inactive) | 33.7% (inactive) | 201% | 0.345 | -0.8 | -0.0314 | -5.89% (inactive) | -0.45 (inactive) | -0.000261 (inactive) | 0.00517 (inactive) | inactive | -12.4% (inactive)
2 | CC(=O)C1=C(O)C(=O)N(c2cccc(C(=O)O)c2)C1c1ccccc1F (stereo unspecified) | 545 | -2.4% (inactive) | -73.9% (inactive) | 156% | -0.336 | 0.7 | 0.539 | -9.66% (inactive) | -0.505 (inactive) | -4.6e-05 (inactive) | 0.00649 (inactive) | inactive | 3.92% (inactive)
3 | CCOC(=O)CSc1nc(-c2ccncc2)ccc1C#N | 688 | -16.1% (inactive) | -23.4% (inactive) | 174% | -1.46 | -0.434 | 0.758 | -3.95% (inactive) | -0.355 (inactive) | -2e-05 (inactive) | 0.00882 (inactive) | inactive | -7.15% (inactive)
4 | CCN(CC)CCNC(=O)c1ccccc1N | 521 | -17.4% (inactive) | -314% (inactive) | 187% | 0.845 | 0.248 | 0.636 | -8.95% (inactive) | -0.463 (inactive) | -0.000132 (inactive) | 0.00488 (inactive) | inactive | -5.26% (inactive)
5 | Cc1cc(=O)oc(C)c1C(=O)NCCNC(=O)c1c(C)cc(=O)oc1C | 496 | -5.9% (inactive) | -127% (inactive) | 140% | 0.642 | -0.299 | 1.3 | -14% (inactive) | -0.534 (inactive) | -3.6e-05 (inactive) | 0.0046 (inactive) | inactive | -8.5% (inactive)
6 | CCN(CC)CCN1C(=O)C(=O)/C(=C(/O)c2ccc(C)cc2)C1c1cccnc1 (stereo unspecified) | 390 | -0.5% (inactive) | -20.8% (inactive) | 113% | 0.619 | -0.778 | 0.527 | -5.89% (inactive) | -0.426 (inactive) | -5.7e-05 (inactive) | 0.00669 (inactive) | inactive | 8.05% (inactive)
7 | CCOC(=O)c1c(C)n(C)c2ccc(OC)c(NC(=O)CN3CCN(Cc4ccccc4)CC3)c12 | 291 | 0.8% (inactive) | -14% (inactive) | 93.5% | -0.908 | 0.5 | 1.45 | -6.59% (inactive) | -0.431 (inactive) | -0.000147 (inactive) | 0.00677 (inactive) | inactive | -10.1% (inactive)
8 | Cc1ccnc(N2CCN(c3cc(C)c(C#N)c4nc5ccccc5n34)CC2)c1 | 572 | 7.2% (inactive) | -151% (inactive) | 125% | 0.222 | 0.0486 | -0.157 | 13.9% (inactive) | -0.408 (inactive) | -8.8e-06 (inactive) | 0.00554 (inactive) | inactive | -4.75% (inactive)
9 | O=C(O)CC(NCc1ccco1)C(=O)OCC1CCCO1 (stereo unspecified) | 557 | -3.4% (inactive) | -26.1% (inactive) | 134% | 0.185 | -1.18 | -0.884 | 5.26% (inactive) | -0.369 (inactive) | -2.3e-05 (inactive) | 0.00498 (inactive) | inactive | 17.1% (inactive)
10 | CCOc1cc(CN2CCOCC2)cc(C(C)=O)c1 | 617 | -3.9% (inactive) | -113% (inactive) | 110% | 1.86 | 1.2 | -0.466 | 15.1% (inactive) | -0.573 (inactive) | -1.5e-05 (inactive) | 0.00527 (inactive) | inactive | 38.5% (inactive)
11 | COc1cc(-c2nn3c(-c4ccccn4)nnc3s2)cc(OC)c1OC | 600 | -13.9% (inactive) | -249% (inactive) | 171% | 1.12 | -1.51 | 0.045 | -2.47% (inactive) | -0.449 (inactive) | -0.000128 (inactive) | 0.00656 (inactive) | inactive | 13.6% (inactive)
12 | COc1ccc(Cn2c(O)cc(=O)[nH]c2=O)cc1 | 518 | -0.7% (inactive) | -49.2% (inactive) | 94% | -1.59 | 1.15 | -0.805 | 11.9% (inactive) | -0.386 (inactive) | 4.3e-06 (inactive) | 0.00581 (inactive) | inactive | -11.1% (inactive)
13 | CC(=O)Oc1ccccc1C1OCCN1C(C)=O (stereo unspecified) | 619 | -6.5% (inactive) | -38.8% (inactive) | 170% | -0.208 | -0.565 | 1.43 | -2.69% (inactive) | -0.375 (inactive) | -2.3e-05 (inactive) | 0.00518 (inactive) | inactive | -5.26% (inactive)
14 | COC(=O)CSc1nc(N)c2c3c(sc2n1)CCCC3 | 627 | -10.6% (inactive) | -9.7% (inactive) | 172% | -2.1 | 0.19 | 1.1 | 4.37% (inactive) | -0.355 (inactive) | -6.3e-05 (inactive) | 0.00567 (inactive) | inactive | -6.63% (inactive)
15 | CNc1ccccc1-c1nc2ccccc2n(C)c1=O | 545 | 1.8% (inactive) | -41.8% (inactive) | 154% | 0.495 | -0.326 | 0.207 | 14% (inactive) | -0.488 (inactive) | -7.9e-05 (inactive) | 0.00346 (inactive) | active; weak signal in gallbladder and intestine | 16% (inactive)
16 | Cc1cc(C(F)(F)F)c(C#N)c(SCC(=O)NC2CC2)n1 | 541 | -11.5% (inactive) | 2.6% (inactive) | 99.8% | 1.52 | -0.242 | -0.534 | 15.5% (inactive) | -0.514 (inactive) | -3.6e-05 (inactive) | 0.0063 (inactive) | inactive | 7.84% (inactive)
17 | CCC1(C)Cc2c(C#N)c(N)sc(=S)c2CO1 (stereo unspecified) | 505 | -3.2% (inactive) | -128% (inactive) | 140% | 0.126 | 0.287 | -0.524 | -14% (inactive) | -0.501 (inactive) | -2.4e-05 (inactive) | 0.00206 (inactive) | inactive | 28.8% (inactive)
18 | COc1ccc(N(CN2C(=O)C3C4C=CC(C4)C3C2=O)C(=O)c2ccco2)cc1 (stereo unspecified) | 541 | 2.9% (inactive) | -74.9% (inactive) | 117% | -1.56 | 1.43 | 1.11 | 1.6e-07% (inactive) | -0.58 (inactive) | -3.5e-05 (inactive) | 0.00619 (inactive) | inactive | -8.45% (inactive)
19 | CCOC(=O)c1ccc(N2CC(O)=C(c3nc4ccccc4c(=O)[nH]3)C2=N)cc1 | 623 | -11.3% (inactive) | 45.3% (inactive) | 186% | -1.54 | 0.558 | 1.53 | -13.3% (inactive) | -0.208 (inactive) | -1.8e-05 (inactive) | 0.00503 (inactive) | inactive | 2.42% (inactive)
20 | CSc1nc(NC(C)=O)nc(C)c1Cl | 555 | 1.9% (inactive) | 33.2% (inactive) | 97.7% | -0.722 | 0.648 | -0.574 | 1.48% (inactive) | -0.343 (inactive) | -7.4e-06 (inactive) | 0.00457 (inactive) | inactive | 37.7% (inactive)
21 | COc1ccc(OCC(O)Cn2c(Nc3cccc(C)c3)nc3c2c(=O)n(C)c(=O)n3C)cc1 (stereo unspecified) | 514 | -0.2% (inactive) | -160% (inactive) | 139% | 1.7 | -1.51 | -0.035 | 26.3% (inactive) | -0.541 (inactive) | -3.3e-05 (inactive) | 0.00591 (inactive) | inactive | 7.54% (inactive)
22 | O=C1C(=O)N(CCN2CCOCC2)C(c2ccccn2)/C1=C(/O)c1ccc(F)cc1 (stereo unspecified) | 368 | -5.8% (inactive) | -3.3% (inactive) | 124% | -0.169 | 0.443 | -0.876 | 3.66% (inactive) | -0.392 (inactive) | -5.6e-05 (inactive) | 0.00569 (inactive) | inactive | 38.7% (inactive)
23 | Cn1c(OCc2ccc3c(c2)OCO3)nc2c1c(=O)n(Cc1cccc(Cl)c1)c(=O)n2C | 646 | 5.7% (inactive) | -35.9% (inactive) | 149% | -0.768 | 0.366 | 0.018 | 9.61% (inactive) | -0.484 (inactive) | -0.000102 (inactive) | 0.00957 (inactive) | inactive | 4.63% (inactive)
24 | CN1CCN(CCCCOc2ccc(F)cc2)CC1 | 488 | -6.3% (inactive) | -39.9% (inactive) | 114% | 1.94 | -1.66 | 1.15 | 7.48% (inactive) | -0.483 (inactive) | -0.00016 (inactive) | 0.00459 (inactive) | inactive | 30.4% (inactive)
25 | CCOc1ccc(Cn2c(O)cc(=O)[nH]c2=O)cc1 | 530 | 1.9% (inactive) | -97.4% (inactive) | 190% | 0.509 | 0.944 | -0.603 | 14% (inactive) | -0.322 (inactive) | 9.9e-06 (inactive) | 0.00555 (inactive) | inactive | -15% (inactive)
26 | COC(=O)CCc1c(C)[nH]c(C(=O)OCc2ccccc2)c1C | 596 | -4.1% (inactive) | -34% (inactive) | 179% | -1.2 | -0.0699 | 0.772 | -5.89% (inactive) | -0.487 (inactive) | -0.00013 (inactive) | 0.00445 (inactive) | inactive | -0.974% (inactive)
27 | O=C(c1ccc(F)cc1)N1CCC(N2CCCCCC2)CC1 | 392 | -0.5% (inactive) | -100% (inactive) | 138% | -0.0132 | 0.516 | -0.618 | 15.1% (inactive) | -0.395 (inactive) | -7.7e-06 (inactive) | 0.00694 (inactive) | inactive | 43.9% (inactive)
